Reference: ChEMBL document CHEMBL1131143, “Predictive models for GABAA/benzodiazepine receptor subtypes: studies of quantitative structure-activity relationships for imidazobenzodiazepines at five recombinant GABAA/benzodiazepine receptor subtypes [alphaxbeta3gamma2 (x = 1-3, 5, and 6)] via comparative molecular field analysis” (J Med Chem, 1998)

Key:
Assay type in all cases: protein-complex assay
[1] = molecular target: T1, GABA-A receptor; alpha-1/beta-3/gamma-2 (Homo sapiens, UniProt P14867+P18507+P28472); assay: Binding affinity against alpha-1-beta-3-gamma-2 GABAA/BzR receptor subtype.
T1 sequence (P14867 whole entry): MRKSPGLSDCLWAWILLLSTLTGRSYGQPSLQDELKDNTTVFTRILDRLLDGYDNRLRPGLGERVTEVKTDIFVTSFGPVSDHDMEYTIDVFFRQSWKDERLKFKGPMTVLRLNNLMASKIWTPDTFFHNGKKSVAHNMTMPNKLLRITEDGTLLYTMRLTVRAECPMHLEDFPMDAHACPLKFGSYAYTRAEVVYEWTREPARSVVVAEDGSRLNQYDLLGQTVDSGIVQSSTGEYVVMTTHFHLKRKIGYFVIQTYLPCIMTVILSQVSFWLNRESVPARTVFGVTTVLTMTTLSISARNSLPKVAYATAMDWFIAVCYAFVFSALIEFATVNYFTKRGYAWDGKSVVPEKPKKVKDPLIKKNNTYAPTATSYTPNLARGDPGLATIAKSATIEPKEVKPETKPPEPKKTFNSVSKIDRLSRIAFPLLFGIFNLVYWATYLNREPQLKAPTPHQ
T1 sequence (P18507 whole entry): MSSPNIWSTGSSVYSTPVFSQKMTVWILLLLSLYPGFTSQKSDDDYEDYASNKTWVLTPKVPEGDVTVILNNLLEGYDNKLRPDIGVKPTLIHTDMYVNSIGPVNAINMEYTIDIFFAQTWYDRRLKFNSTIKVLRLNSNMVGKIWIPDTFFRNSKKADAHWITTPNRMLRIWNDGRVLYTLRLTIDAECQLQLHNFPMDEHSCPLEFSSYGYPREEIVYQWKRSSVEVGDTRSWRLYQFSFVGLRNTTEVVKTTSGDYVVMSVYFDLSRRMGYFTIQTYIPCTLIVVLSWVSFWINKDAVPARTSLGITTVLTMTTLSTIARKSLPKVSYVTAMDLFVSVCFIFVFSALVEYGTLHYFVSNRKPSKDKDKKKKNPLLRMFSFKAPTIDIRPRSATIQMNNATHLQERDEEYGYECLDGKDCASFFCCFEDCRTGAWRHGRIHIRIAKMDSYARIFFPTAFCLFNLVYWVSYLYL
T1 sequence (P28472 whole entry): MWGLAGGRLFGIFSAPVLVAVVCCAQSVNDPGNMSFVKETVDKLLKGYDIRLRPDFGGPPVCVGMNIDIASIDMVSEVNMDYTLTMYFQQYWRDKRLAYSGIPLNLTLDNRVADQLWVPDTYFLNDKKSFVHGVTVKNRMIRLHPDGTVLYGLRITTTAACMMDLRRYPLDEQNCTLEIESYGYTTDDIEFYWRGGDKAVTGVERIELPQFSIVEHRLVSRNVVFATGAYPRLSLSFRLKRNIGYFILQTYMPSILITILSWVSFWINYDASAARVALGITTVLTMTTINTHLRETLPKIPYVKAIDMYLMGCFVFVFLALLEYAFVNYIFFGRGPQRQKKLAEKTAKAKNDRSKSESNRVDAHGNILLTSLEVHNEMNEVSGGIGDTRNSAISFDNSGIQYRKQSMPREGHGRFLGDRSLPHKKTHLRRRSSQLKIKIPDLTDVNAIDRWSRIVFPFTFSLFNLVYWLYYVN

[2] = molecular target: T2, GABA-A receptor; alpha-5/beta-3/gamma-2 (Homo sapiens, UniProt P18507+P28472+P31644); assay: Binding affinity for Gamma-aminobutyric acid A receptor alpha-5-beta-3-gamma-2
T2 sequence (P18507 whole entry): T1 sequence (P18507 whole entry)
T2 sequence (P28472 whole entry): T1 sequence (P28472 whole entry)
T2 sequence (P31644 whole entry): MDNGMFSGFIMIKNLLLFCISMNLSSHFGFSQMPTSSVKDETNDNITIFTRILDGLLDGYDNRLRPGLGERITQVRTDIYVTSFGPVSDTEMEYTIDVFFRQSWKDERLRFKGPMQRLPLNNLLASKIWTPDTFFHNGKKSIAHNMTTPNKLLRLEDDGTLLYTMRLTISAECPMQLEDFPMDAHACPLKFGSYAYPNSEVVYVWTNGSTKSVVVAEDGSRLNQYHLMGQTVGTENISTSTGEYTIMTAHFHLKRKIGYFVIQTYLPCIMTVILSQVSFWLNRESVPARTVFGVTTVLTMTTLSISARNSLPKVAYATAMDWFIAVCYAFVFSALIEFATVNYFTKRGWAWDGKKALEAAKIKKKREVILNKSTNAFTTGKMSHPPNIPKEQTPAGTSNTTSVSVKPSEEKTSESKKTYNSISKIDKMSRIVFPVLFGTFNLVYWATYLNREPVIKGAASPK

[3] = molecular target: T3, GABA-A receptor; alpha-3/beta-3/gamma-2 (Homo sapiens, UniProt P18507+P28472+P34903); assay: Binding affinity against alpha-3-beta-3-gamma-2 GABAA/BzR receptor subtype.
T3 sequence (P18507 whole entry): T1 sequence (P18507 whole entry)
T3 sequence (P28472 whole entry): T1 sequence (P28472 whole entry)
T3 sequence (P34903 whole entry): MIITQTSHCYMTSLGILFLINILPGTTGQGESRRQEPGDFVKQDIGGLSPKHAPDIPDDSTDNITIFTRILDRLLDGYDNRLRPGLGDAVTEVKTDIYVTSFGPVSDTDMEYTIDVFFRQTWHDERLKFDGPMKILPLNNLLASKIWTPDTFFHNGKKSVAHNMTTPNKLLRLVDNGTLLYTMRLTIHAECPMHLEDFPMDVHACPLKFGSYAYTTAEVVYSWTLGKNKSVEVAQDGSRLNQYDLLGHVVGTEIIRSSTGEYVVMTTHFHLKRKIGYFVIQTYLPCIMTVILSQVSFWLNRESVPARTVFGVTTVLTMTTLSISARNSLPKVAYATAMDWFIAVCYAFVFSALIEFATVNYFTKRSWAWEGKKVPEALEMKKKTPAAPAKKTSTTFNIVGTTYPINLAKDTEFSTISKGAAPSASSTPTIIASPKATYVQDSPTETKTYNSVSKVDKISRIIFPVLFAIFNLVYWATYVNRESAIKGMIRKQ

[4] = molecular target: GABA-A receptor; alpha-1/beta-3/gamma-2 (Homo sapiens) (UniProt P14867+P18507+P28472); assay: It is the ratio of Ki value for alpha-1-beta-3-gamma-2 to that of alpha-5-beta-3-gamma-2
[5] = molecular target: T4, GABA-A receptor; alpha-2/beta-3/gamma-2 (Homo sapiens, UniProt P18507+P28472+P47869); assay: Binding affinity tested against alpha-2-beta-3-gamma-2 GABAA/BzR receptor subtype.
T4 sequence (P18507 whole entry): T1 sequence (P18507 whole entry)
T4 sequence (P28472 whole entry): T1 sequence (P28472 whole entry)
T4 sequence (P47869 whole entry): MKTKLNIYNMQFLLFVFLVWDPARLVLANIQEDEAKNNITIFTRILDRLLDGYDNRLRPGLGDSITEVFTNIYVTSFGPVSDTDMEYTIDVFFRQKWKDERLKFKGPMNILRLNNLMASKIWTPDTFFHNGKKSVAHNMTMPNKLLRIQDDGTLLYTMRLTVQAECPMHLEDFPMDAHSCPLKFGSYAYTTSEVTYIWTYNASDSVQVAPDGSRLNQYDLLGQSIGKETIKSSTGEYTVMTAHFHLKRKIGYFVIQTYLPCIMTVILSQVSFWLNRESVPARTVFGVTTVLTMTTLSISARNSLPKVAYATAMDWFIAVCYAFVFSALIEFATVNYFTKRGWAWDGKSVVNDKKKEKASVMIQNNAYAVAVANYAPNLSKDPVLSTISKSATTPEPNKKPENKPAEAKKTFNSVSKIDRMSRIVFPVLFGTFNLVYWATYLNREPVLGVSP

[6] = molecular target: GABA-A receptor; alpha-6/beta-3/gamma-2 (Homo sapiens, UniProt P18507+P28472+Q16445); assay: Binding affinity against Gamma-aminobutyric acid A receptor alpha-6-beta-3-gamma-2
Procedure, shortened: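 Cells scraped into PBS, spun at 3000g, resuspended in 10 mM KH₂PO₄/100 mM KCl pH 7.4. Nonspecific binding with 10⁻⁵ M diazepam; 1 h to equilibrium at 4 °C; filtration, ice-cold buffer wash, scintillation counting.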

Chain of GABA-A receptor; alpha-6/beta-3/gamma-2 (Q16445 whole entry, one chain of several): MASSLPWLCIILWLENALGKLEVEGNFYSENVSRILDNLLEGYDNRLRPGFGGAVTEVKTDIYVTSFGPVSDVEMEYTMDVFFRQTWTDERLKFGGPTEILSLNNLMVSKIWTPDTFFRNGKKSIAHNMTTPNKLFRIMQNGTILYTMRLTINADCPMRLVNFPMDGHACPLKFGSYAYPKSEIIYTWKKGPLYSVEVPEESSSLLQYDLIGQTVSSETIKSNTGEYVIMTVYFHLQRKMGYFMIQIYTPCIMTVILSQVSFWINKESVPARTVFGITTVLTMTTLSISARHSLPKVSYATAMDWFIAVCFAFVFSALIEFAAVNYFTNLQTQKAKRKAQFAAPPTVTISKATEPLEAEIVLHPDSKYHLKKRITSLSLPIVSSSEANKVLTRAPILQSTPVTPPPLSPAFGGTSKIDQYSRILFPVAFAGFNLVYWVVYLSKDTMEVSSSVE

Row | Compound | Ki [1] | Ki [2] | Ki [3] | Ratio [4] | Ki [5] | Ki [6]
1 | C=Cc1ccc2c(c1)C(=O)N(C)Cc1c(C(=O)OCC)ncn1-2 | 8.3 nM | 0.4 nM | 6.9 nM | 20.8 | 10.2 nM | –
2 | C#Cc1ccc2c(c1)C(=O)N1CCC[C@@H]1c1c(C(=O)OCC)ncn1-2 | 283 nM | 7.2 nM | 102 nM | 39 | 318 nM | 61 nM
3 | CCOC(=O)c1ncn2c1CN(C)C(=O)c1cc(N=[N+]=[N-])ccc1-2 [Ro-154513] | – | 0.27 nM | – | – | – | –
4 | C#Cc1ccc2c(c1)C(=O)N1CCC[C@@H]1c1c(-c3nc(C)no3)ncn1-2 | > 1000 nM | 157 nM | > 1000 nM | – | > 1000 nM | > 1000 nM
5 | CN1Cc2c(C(=O)OC(C)(C)C)ncn2-c2ccc(N=[N+]=[N-])cc2C1=O | 7.25 nM | 0.3 nM | 5.66 nM | 24.3 | – | 5.25 nM
6 | CCOC(=O)c1ncn2c1CN(C)C(=O)c1cc(Cl)ccc1-2 [Ro-151310] | – | – | – | 8 | – | –
7 | CN1Cc2c(C(=O)OC(C)(C)C)ncn2-c2ccc(O)cc2C1=O | 1.5 nM | 0.14 nM | 0.53 nM | 10.7 | – | 6.89 nM
8 | CCN(CC)Cc1ncn2c1CN(C)C(=O)c1cc(Cl)ccc1-2 | 9480 nM | 2580 nM | 15400 nM | 3.2 | 30000 nM | 30200 nM
9 | CCOC(=O)c1ncn2c1[C@H]1CCCN1C(=O)c1cc(C#C[Si](C)(C)C)ccc1-2 | > 1000 nM | > 1000 nM | > 1000 nM | – | > 1000 nM | > 1000 nM
10 | CN1Cc2c(C(=O)OC(C)(C)C)ncn2-c2ccc(Br)cc2C1=O | 11.4 nM | 0.47 nM | 9.2 nM | 24.3 | 10.7 nM | 9.4 nM
11 | CN1Cc2c(C(=O)OC(C)(C)C)ncn2-c2ccc(N=C=S)cc2C1=O | 17.1 nM | 2.5 nM | 50 nM | 6.8 | 33.7 nM | 30.7 nM
12 | CCOC(=O)c1ncn2c1[C@@H]1CCCN1C(=O)c1cc(C#C[Si](C)(C)C)ccc1-2 | 200 nM | 4 nM | 79 nM | 50 | 124 nM | 340 nM
13 | CC#Cc1ccc2c(c1)C(=O)N(C)Cc1c(C(=O)OCC)ncn1-2 | 10.1 nM | 1.68 nM | 16.5 nM | 6 | 22.2 nM | > 100 nM
14 | CN1Cc2c(CCl)ncn2-c2ccc(Cl)cc2C1=O | > 300 nM | 28.5 nM | > 300 nM | > 10.5 | > 300 nM | > 300 nM
15 | CN1Cc2c(C(=O)OC(C)(C)C)ncn2-c2ccc(I)cc2C1=O | 9.7 nM | 0.38 nM | 10.9 nM | 25.5 | 11.2 nM | 4.6 nM
16 | CCOC(=O)c1ncn2c1[C@H]1CCCN1C(=O)c1cc(Br)ccc1-2 | > 1000 nM | > 1000 nM | > 1000 nM | – | > 1000 nM | > 1000 nM
17 | CCOC(=O)c1ncn2c1[C@@H]1CCN1C(=O)c1cc(Br)ccc1-2 | 17 nM | 0.3 nM | 6.7 nM | 56 | 13 nM | 31 nM
18 | C#Cc1ccc2c(c1)C(=O)N1CCC[C@H]1c1c(C(=O)OCC)ncn1-2 | 59 nM | 1.3 nM | 27 nM | 45 | 44 nM | 126 nM
19 | CCc1ncn2c1CN(C)C(=O)c1cc(Cl)ccc1-2 | 408 nM | 182 nM | 1130 nM | 2.2 | 1530 nM | 3650 nM
20 | C#Cc1ccc2c(c1)C(=O)N1CC[C@H]1c1c(-c3nc(CC)no3)ncn1-2 | 220 nM | 12.7 nM | 184 nM | 17 | 150 nM | 361 nM
21 | CN1Cc2c(C(=O)OC(C)(C)C)ncn2-c2ccc(N3CCCC3)cc2C1=O | 5.8 nM | 9.25 nM | 169 nM | 0.63 | – | 325 nM
22 | CN1Cc2c(CO)ncn2-c2ccc(Cl)cc2C1=O | > 300 nM | > 300 nM | > 300 nM | – | > 300 nM | > 300 nM
23 | CCOC(=O)c1ncn2c1CN(C)C(=O)c1cc(C#C[Si](C)(C)C)ccc1-2 | – | 5 nM | 198 nM | 24.2 | 142 nM | 114 nM
24 | COc1ccc2c(c1)C(=O)N(C)Cc1c(C(=O)OC(C)(C)C)ncn1-2 | 6.74 nM | 0.293 nM | 7.42 nM | 23 | – | 8.28 nM
25 | CCOC(=O)c1ncn2c1CN(C)C(=O)c1cc(C#CC[Si](C)(C)C)ccc1-2 | > 300 nM | > 300 nM | > 300 nM | – | > 300 nM | > 300 nM
26 | C#Cc1ccc2c(c1)C(=O)N1CC[C@H]1c1c(-c3nc(C)no3)ncn1-2 | – | 7.2 nM | 91 nM | – | 56 nM | 266 nM
